Compound activity deposited in PubChem by several laboratories.
p-CIP stab down – p/CIP protein destabilization | Q05BA5 | F442A p/CIP-EGFP cells, EGFP fluorescence, 16 h | decrease of EGFP signal, % at 10 µM | 290,000 compounds, 0.01% hits;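 active means EGFP signal decrease of at least 30% at 10 µM or well 3 SD below plate mean, unless failing retest; inactive means the rest, including hits failing retest or dose response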
Target sequence (Q05BA5 1-1403): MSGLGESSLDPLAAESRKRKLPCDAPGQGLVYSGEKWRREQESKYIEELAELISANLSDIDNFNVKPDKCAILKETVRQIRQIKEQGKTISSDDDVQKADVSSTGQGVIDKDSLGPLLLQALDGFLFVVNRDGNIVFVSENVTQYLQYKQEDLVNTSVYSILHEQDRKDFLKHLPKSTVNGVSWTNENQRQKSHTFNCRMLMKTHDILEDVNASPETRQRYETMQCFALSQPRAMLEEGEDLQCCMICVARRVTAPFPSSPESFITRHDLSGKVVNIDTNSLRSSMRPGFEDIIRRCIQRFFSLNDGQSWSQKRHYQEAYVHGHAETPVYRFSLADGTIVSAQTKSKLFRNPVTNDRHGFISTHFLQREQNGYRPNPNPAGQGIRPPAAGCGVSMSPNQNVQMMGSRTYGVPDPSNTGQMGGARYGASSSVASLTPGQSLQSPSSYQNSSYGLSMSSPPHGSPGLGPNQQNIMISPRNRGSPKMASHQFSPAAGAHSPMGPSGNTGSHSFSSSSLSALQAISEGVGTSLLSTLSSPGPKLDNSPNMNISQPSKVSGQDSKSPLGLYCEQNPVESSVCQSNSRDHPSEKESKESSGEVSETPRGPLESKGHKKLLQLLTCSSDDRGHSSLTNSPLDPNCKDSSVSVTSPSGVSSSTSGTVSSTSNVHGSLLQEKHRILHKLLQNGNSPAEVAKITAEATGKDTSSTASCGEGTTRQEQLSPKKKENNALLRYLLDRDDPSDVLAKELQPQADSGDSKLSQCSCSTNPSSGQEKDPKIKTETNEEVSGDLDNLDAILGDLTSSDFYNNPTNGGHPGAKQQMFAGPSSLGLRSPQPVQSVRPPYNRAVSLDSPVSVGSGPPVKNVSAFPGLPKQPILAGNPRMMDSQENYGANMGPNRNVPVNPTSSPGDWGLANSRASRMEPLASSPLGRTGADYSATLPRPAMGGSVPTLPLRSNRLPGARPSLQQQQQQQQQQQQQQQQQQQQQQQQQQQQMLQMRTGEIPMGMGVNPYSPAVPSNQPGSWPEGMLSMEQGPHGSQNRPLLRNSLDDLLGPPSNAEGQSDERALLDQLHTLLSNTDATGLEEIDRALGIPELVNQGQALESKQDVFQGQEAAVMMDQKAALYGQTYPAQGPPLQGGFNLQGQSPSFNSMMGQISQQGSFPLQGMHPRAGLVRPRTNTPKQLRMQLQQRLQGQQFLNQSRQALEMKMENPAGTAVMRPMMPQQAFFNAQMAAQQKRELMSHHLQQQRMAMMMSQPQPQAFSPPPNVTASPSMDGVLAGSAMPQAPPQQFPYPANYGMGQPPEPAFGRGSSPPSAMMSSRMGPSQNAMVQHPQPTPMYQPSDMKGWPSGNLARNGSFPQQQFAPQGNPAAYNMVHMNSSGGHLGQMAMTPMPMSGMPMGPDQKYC
Fh CTSL1 inh – cathepsin L1 inhibition, PFM18AAP counter-screen; recombinant F. hepatica cathepsin L1, Z-Leu-Arg-MCA fluorescence; inhibition, % at 5.96 µM; AID 1906; 300,000 compounds, 0.49% hits;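 active means inhibition above the mean of all tested compounds plus 3 SD, set per screening campaign, cut at about 17% in these data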
H9c2 protect – modulators protecting cardiomyocytes from myocardial damage; H9c2 cardiomyocytes, H2O2 injury protection, ATPLite, 2 h; protection from H2O2 cell death, % at 20 µM; 360,000 compounds, 0.63% hits;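 active means compounds giving at least 50% protection of heart cells from peroxide-induced death in the single-dose screen, raw or plate-pattern-corrected value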
JMJD2C inh – human JMJD2C demethylase inhibition. GST-JMJD2C(1-420) H3K9me3 demethylation, DELFIA europium. inhibition, % at 2.35 µM. Q9H3R0. 330,000 compounds, 0.069% hits. AID 2099;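 active means more than half of a compound's replicate wells show inhibition beyond 50%, single wells judged on their own value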;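 further: signal counts dimethyl H3K9 product captured on neutravidin plate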
T cruzi inh – blocks replication of Trypanosoma cruzi; T. cruzi beta-gal in NIH3T3, luminescence, 90 h; inhibition, % (no concentration beside the values); 300,000 compounds, 1.4% hits; AID 1885;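 active means mean inhibition across valid replicates above about 55%, limit read from the data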;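 further: signal also drops with host cell toxicity which is not excluded here; higher percent means less beta-gal luminescence so fewer parasites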
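Read-out: Parasite load inhibition, % | Test system: Mouse NIH/3T3 fibroblasts infected with β-gal-expressing T. cruzi Tulahuen C4 | Amount: 5,000 cells/well | Medium: DMEM, 2% fetal bovine serum | Signal: GalScreen β-gal luminescence, detergent lysis, 60 min | Timing: 3 h attach, ≥90 h co-culture | Also added: Tulahuen C4 trypomastigotes, 5000/well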
PP5 primary – blocks human protein phosphatase 5 activity; P53041; purified PP5c, OMFP substrate fluorescence; inhibition, % at 6.7 µM; 320,000 compounds, 0.18% hits; AID 1987;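 active means inhibition above the campaign's mean inhibition across all tested compounds plus 3 SD, cut at about 9.5% in these data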
PP5 inh confirm – confirmation of human PP5 phosphatase inhibitors. Purified PP5, fluorogenic phosphatase substrate, fluorescence. 460 compounds, 22% hits. shares compounds with PP5 primary. inhibition, % at 6.7 µM; in the data active means inhibition above about 9.5%
PP1 inh counter – PP1 phosphatase inhibition, counter-screen for PP5 inhibitors; shares compounds with PP5 primary; PP1 enzyme, fluorescent phosphatase substrate; inhibition, % at 6.7 µM; 460 compounds, 4% hits; AID 2355; in the data active means inhibition above about 16%
Numbers stand for hits; – = inactive; · = no result shown. Compounds with a hit are over-represented: about 2.4% of the library has one in this group of screens.

SMILES | p-CIP stab down | Fh CTSL1 inh | H9c2 protect | JMJD2C inh | T cruzi inh | PP5 primary | PP5 inh confirm | PP1 inh counter
CCOC(=O)c1c(C)[nH]c(O)c1C=Nc1ccc(C(F)(F)F)cc1 | – | – | – | – | – | – | · | ·
Clc1cc(Br)ccc1OCCn1ccnc1 | – | – | – | – | – | – | · | ·
Cc1ccc(NC(=O)CSCC(=O)N(CCC(C)C)c2c(N)n(Cc3ccccc3)c(=O)[nH]c2=O)cc1 | · | · | – | · | · | · | · | ·
CCSc1nnc(NC(=O)CSc2nc3c(c(=O)n2-c2ccccc2)SCC3)s1 | – | – | – | – | · | 12 | – | –
O=C1OCCN1C(=O)[C@H]1[C@H](c2ccc(Cl)cc2)C(c2ccccc2)=NN1c1ccc(Br)cc1 | · | · | – | · | · | · | · | ·
O=C1NC[C@H](c2ccccc2)OC(=O)[C@@H](Cc2ccc(F)cc2)CC/C=C/C[C@@H]1CC(=O)N(CCO)Cc1ccccc1 | · | · | – | – | · | · | · | ·
COc1cc(Br)c(C(=O)c2nccc3cc(OC)c(OC)cc23)cc1OC | – | 103.0 | – | – | – | 13.7 | 43.3 | –
Cc1ccc(C(=O)NNc2cc(N3CCCC3)nc(N3CCCC3)n2)cc1 | – | – | · | – | 81.4 | 17.3 | 40.3 | –
COc1cc(C(=O)NC(C)c2cccc3ccccc23)cc(OC)c1OC (stereo not drawn) | – | – | – | – | – | – | · | ·
Cc1ccc(NC(=O)CN(C)C(=O)c2cccnc2Nc2cccc(C(F)(F)F)c2)cc1 | – | – | – | – | – | 10.6 | – | –
Cc1cc(NCCCn2ccnc2)n2nc(C)c(-c3ccccc3)c2n1 | – | – | – | – | – | – | · | ·
O=C(CN1C(=O)NC2(CCCCC2)C1=O)N1CCOCC1 | · | · | – | – | · | – | · | ·
COCCNC(=S)N1CCC2CC1c1cc(-c3ccc4c(c3)OCO4)ccc12 (stereo not drawn) | · | · | – | · | · | · | · | ·
Cc1cc(=O)n2[nH]c(-c3ccccc3)cc2n1 | – | – | – | – | – | – | · | ·
COc1ccc(C)cc1S(=O)(=O)NC1CC1 | – | – | – | – | – | – | · | ·
COc1ccc(NC(=O)C2CC(=O)N(C)C(=Nc3ccc4c(c3)OCO4)S2)cc1 (stereo not drawn) | · | – | – | – | – | 12.2 | – | –
CCOC(=O)CCCCCC(=O)Nc1ccc2c(c1)C(=O)N([C@H](C)CO)C[C@@H](C)[C@H](CN(C)S(=O)(=O)c1cn(C)cn1)O2 | · | · | – | – | · | · | · | ·
CC1(C)Cc2c(cnn2-c2cccc(F)c2)C(NC(=O)CSc2ccccn2)C1 (stereo not drawn) | – | – | – | – | – | – | · | ·
Cc1ccc2cc(CN(Cc3ccc4c(c3)OCO4)Cc3nnnn3Cc3ccco3)c(=O)[nH]c2c1C | – | – | – | – | – | – | · | ·
O=C1CCCC2=C1C1(O)C(=O)c3ccccc3C1(O)O2 (stereo not drawn) | – | – | – | – | – | 17 | 45 | –
O=C(Cc1n[nH]c(=O)c2ccccc12)OCC(=O)c1ccc(F)cc1 | · | – | – | – | – | – | · | ·
CCOc1ccc(N=C/C=C/c2ccccc2)c(O)c1 | – | – | – | – | – | 9.9 | – | –
O=C(/C=C/c1ccco1)NC(=S)Nc1ccccc1N1CCOCC1 | – | – | – | – | – | 9.7 | – | –
CN(C)CCCN(C(=O)c1cc2ccccc2oc1=O)c1nc2ccc(F)cc2s1 | – | – | – | – | – | – | · | ·
Cc1ccc(S(=O)(=O)/N=C2\C=C(Nc3cccc(C(=O)O)c3)C(=O)c3ccccc32)c(C)c1 | – | 45.6 | – | – | – | 9.8 | 35.9 | –
SMILES | p-CIP stab down | Fh CTSL1 inh | H9c2 protect | JMJD2C inh | T cruzi inh | PP5 primary | PP5 inh confirm | PP1 inh counter
CCc1ccc(NC(=O)Cc2ccc(OC)cc2)cc1 | – | – | · | – | – | – | · | ·
Cc1ccc(Nc2nc(/N=C/NO)n[nH]2)cc1C | – | – | – | – | – | 11 | – | –
C[C@@H]1CNC(=O)c2c(C(=O)N[C@@H](Cc3c[nH]c4ccccc34)C(=O)OC(C)(C)C)ncn21 | · | · | – | · | · | · | · | ·
Cc1ccc(NC(=O)C2C3C=CC(O3)C2C(=O)O)cc1C (stereo not drawn) | – | – | – | – | – | 22.6 | – | 22.7
COC(=O)CCC(=O)OC1(C)C(=O)C2=CN(C3CC3)C(c3ccc(OC)cc3)=CC2=C(Br)C1=O (stereo not drawn) | · | – | – | – | – | 11.5 | 37.1 | –
CCc1cccc(C)c1NC(=O)CN1C(=O)NC(C)(CCC(C)C)C1=O (stereo not drawn) | · | · | – | – | · | · | · | ·
Cc1cccc(NC(=O)C2CCN(S(C)(=O)=O)CC2)c1C | – | – | – | – | – | 11 | – | –
O=C1CN(c2nc(-c3cccnc3)nc3scc(-c4ccccc4)c23)CCN1 | – | – | – | – | 62.8 | 10.2 | – | –
CC1=C(C(=O)N2CCCCCC2)CC(CC(=O)NC2CCCCC2)C(=O)N1Cc1ccc(C(C)(C)C)cc1 (stereo not drawn) | · | · | – | · | · | · | · | ·
CC(C)C(=O)Nc1nnc(SCC(=O)Nc2ccc3c(c2)OCCO3)s1 | – | – | – | – | – | 12.8 | – | –
Cc1onc(-c2c(Cl)cccc2Cl)c1C(=O)N/N=C(\N)COc1ccc(Cl)cc1 | – | – | 70 | – | – | 12 | – | –
COC(=O)c1sc2cc(C(F)(F)F)cnc2c1-c1cccnc1 | – | – | – | – | – | 11.6 | – | –
O=C(COc1cccnc1[N+](=O)[O-])c1ccc(Cl)s1 | – | – | – | – | – | 10.7 | – | –
CCCCC1=NN(C(=O)c2ccncc2)C(O)(C(F)(F)F)C1 (stereo not drawn) | – | – | – | – | – | – | · | ·
Cc1nn(C)c(C)c1NC(=S)Nc1ccc(S(=O)(=O)Nc2ncccn2)cc1 | – | – | – | – | – | – | · | ·
Cc1ccc(S(=O)(=O)N2CCN(S(=O)(=O)c3c(C)n[nH]c3C)CC2)cc1C | · | · | – | – | · | 16 | – | –
S=C(NC1CCCCC1)N1CCOCCOCCN(C(=S)NC2CCCCC2)CCOCC1 | – | – | – | – | – | 9.8 | – | –
CCOC(=O)CCNC(=O)N1CCCC(N2CCN(c3ccc(OC)cc3)CC2)C1 (stereo not drawn) | – | – | – | – | – | – | · | ·
O=C(CCN1CCN(CCO)CC1)Nc1ccc(OCc2ccccc2)cc1 | – | – | – | – | – | 10.3 | – | –
O=C(NNc1ccc(C(F)(F)F)cc1[N+](=O)[O-])c1ccc(NS(=O)(=O)c2ccc(F)cc2)cc1 | – | – | – | – | – | 10.5 | – | –
O=C(NC1CCCCC1)N1CCC(n2c(=O)[nH]c3ccccc32)CC1 | – | – | – | – | – | 18.9 | – | –
